The source of these data is ChEMBL document CHEMBL4813921, “Optimization of WZ4003 as NUAK inhibitors against human colorectal cancer” (Eur J Med Chem, 2021).

What is called inhibition is the drop in the measured response relative to a control, in per cent.

For series [1], the system named is U2OS. Put plainly: Induction of cell cycle arrest in human U2OS cells assessed as increase in accumulation at G2/M phase at 10 uM measured after 48 hrs by PI/RNaseA staining based flow cytometry assay. It is filed as functional. On the technique in general: Flow cytometry measures light scatter and fluorescence of single cells or particles in a stream.
Series [2] concerns U2OS. The experiment in a line: Induction of apoptosis in human U2OS cells assessed as late apoptotic cells at 10 uM measured after 48 hrs by Annexin V-FITC/PI staining based flow cytometry method (reference value: 1.3%). It is filed as functional.
Series [3] deals with U2OS. Put plainly: Induction of apoptosis in human U2OS cells assessed as necrotic cells at 10 uM measured after 48 hrs by Annexin V-FITC/PI staining based flow cytometry method (reference value: 0.4%). It is filed as functional.
For series [4], the system named is SW480. The experiment in a line: Induction of cell cycle arrest in human SW480 cells assessed as reduction in accumulation at S phase at 10 uM measured after 48 hrs by PI/RNaseA staining based flow cytometry assay. The series is classed as functional.
Series [5] relates to SW480. The experiment in a line: Induction of apoptosis in human SW480 cells assessed as necrotic cells at 10 uM measured after 48 hrs by Annexin V-FITC/PI staining based flow cytometry method (reference value: 1.4%). It is filed as functional.
In series [6] the test system is HCT-116. The experiment in a line: Induction of apoptosis in human HCT-116 cells assessed as viable cells at 10 uM measured after 48 hrs by Annexin V-FITC/PI staining based flow cytometry method (reference value: 95.4%). It is filed as functional. Particulars: read-out: Activity.
The subject of series [7] is SW480. Put plainly: Antiproliferative activity against human SW480 cells at 2.5 to 10 uM measured after 48 hrs by EdU staining based assay. It is filed as functional, cell-based. Particulars: dose 2.5-10 µM. The essentials:
(§1)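 Cells exposed to a range of compound concentrations for 48 h, then EdU click-chemistry staining with DAPI counterstain. Confocal high-content imaging; DAPI-positive nuclei counted as total and EdU-positive as proliferating.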

Series [8] concerns HCT-116. The experiment in a line: Induction of cell cycle arrest in human HCT-116 cells assessed as reduction in accumulation at S phase at 10 uM measured after 48 hrs by PI/RNaseA staining based flow cytometry assay. It is filed as functional.
The subject of series [9] is SW480. The experiment in a line: Induction of cell cycle arrest in human SW480 cells assessed as reduction in accumulation at G1 phase at 10 uM measured after 48 hrs by PI/RNaseaA staining based flow cytometry assay. It is filed as functional.
The target in series [10] is T1, NUAK family SNF1-like kinase 2 (Homo sapiens) (UniProt Q9H093).
T1 sequence (whole entry): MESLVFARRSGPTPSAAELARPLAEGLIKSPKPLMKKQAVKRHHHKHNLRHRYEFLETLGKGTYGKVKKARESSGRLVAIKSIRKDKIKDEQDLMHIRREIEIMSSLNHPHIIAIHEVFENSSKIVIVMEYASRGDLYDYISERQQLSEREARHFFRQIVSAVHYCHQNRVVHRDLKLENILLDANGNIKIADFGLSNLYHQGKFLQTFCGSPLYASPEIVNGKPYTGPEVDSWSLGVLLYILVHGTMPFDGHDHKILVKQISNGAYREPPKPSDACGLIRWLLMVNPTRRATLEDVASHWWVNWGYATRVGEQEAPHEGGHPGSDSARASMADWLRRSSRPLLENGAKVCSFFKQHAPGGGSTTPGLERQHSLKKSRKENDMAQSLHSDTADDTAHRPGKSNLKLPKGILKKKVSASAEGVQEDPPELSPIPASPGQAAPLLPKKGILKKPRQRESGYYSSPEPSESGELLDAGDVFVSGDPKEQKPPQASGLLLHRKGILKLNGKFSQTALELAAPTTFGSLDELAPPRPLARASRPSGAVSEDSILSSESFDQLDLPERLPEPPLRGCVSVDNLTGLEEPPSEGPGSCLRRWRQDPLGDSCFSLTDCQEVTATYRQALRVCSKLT
The experiment in a line: Inhibition of NUAK2 (unknown origin) at 10 uM using CHKtide as substrate in presence of ATP measured after 60 mins by ADP-Glo assay.

Series [11] relates to U2OS. Put plainly: Induction of ROS generation in human U2OS cells at 10 uM measured after 48 hrs by DCFH-DA staining based flow cytometry method. It is filed as functional, cell-based. The procedure, abridged: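 Cells treated at 10 μM for 48 h, ROS measured by flow cytometry. Fluorescence intensity expressed relative to vehicle-treated controls; mean ± SEM from 3 independent experiments.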

For series [12], the system named is SW480. Put plainly: Antitumour activity against human SW480 cells xenografted in Balb/c-nu/nu mouse assessed as reduction in Ki67 expression in tumor at 10 mg/kg, ip administered every 2 days for 18 days by immunohistochemical assay. Particulars: time 18.0 day. The series is classed as functional, organism-based. The procedure, abridged: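 SW480 xenografts in nude mice (n = 6 per group) treated ip every two days for 18 days. Excised tumours sectioned for HE and Ki67 staining, examined at ×400.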

The subject of series [13] is HCT-116. Put plainly: Induction of apoptosis in human HCT-116 cells assessed as necrotic cells at 10 uM measured after 48 hrs by Annexin V-FITC/PI staining based flow cytometry method (reference value: 2.2%). It is filed as functional.
Series [14] is described as follows: Toxicity against BALB/c-nu/nu mouse xenografted with human SW480 cells assessed as morphological changes in liver at 10 to 20 mg/kg, ip administered every 2 days for 18 days by H and E staining based analysis. The series is classed as organism-based. Particulars: in vivo, 432 h, dose 10-20 mg/kg, time 18 day. The procedure, abridged:
(§2)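 After 18 days of ip dosing every two days in SW480-xenografted nude mice, heart, liver, spleen, lung and kidney harvested, sectioned, HE-stained, examined at ×400.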
For orientation: In xenograft studies the graft and the host belong to different species.

Series [15] in a line: Toxicity against BALB/c-nu/nu mouse xenografted with human SW480 cells assessed as morphological changes in heart at 10 to 20 mg/kg, ip administered every 2 days for 18 days by H and E staining based analysis. The series is classed as organism-based. Particulars: in vivo, 432 h, dose 10-20 mg/kg, time 18 day. The essentials: as §2
The test system of series [16] is HCT-116. Put plainly: Antiproliferative activity against human HCT-116 cells at 2.5 to 10 uM measured after 48 hrs by EdU staining based assay. The series is classed as functional, cell-based. Particulars: dose 2.5-10 µM. The procedure, abridged:
as §1

Series [17] has as its system HCT-116. The experiment in a line: Induction of apoptosis in human HCT-116 cells assessed as early apoptotic cells at 10 uM measured after 48 hrs by Annexin V-FITC/PI staining based flow cytometry method (reference value: 0.8%). It is filed as functional.
Series [18] can be described thus: Toxicity against BALB/c-nu/nu mouse xenografted with human SW480 cells assessed as morphological changes in lung at 10 to 20 mg/kg, ip administered every 2 days for 18 days by H and E staining based analysis. The series is classed as organism-based. Particulars: in vivo, 432 h, dose 10-20 mg/kg, time 18 day. The procedure, abridged:
as §2

The subject of series [19] is SW480. Put plainly: Induction of apoptosis in human SW480 cells assessed as late apoptotic cells at 10 uM measured after 48 hrs by Annexin V-FITC/PI staining based flow cytometry method (reference value: 2.8%). The series is classed as functional.
Series [20] has as its system SW480. Put plainly: Antitumour activity against human SW480 cells xenografted in Balb/c-nu/nu mouse assessed as reduction in tumor weight at 10 to 20 mg/kg, ip administered every 2 days for 18 days. It is filed as functional, organism-based. Particulars: dose 10-20 mg/kg, time 18.0 day. The procedure, abridged:
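SW480 xenografts in nude mice, randomized at 100 mm3 tumour volume into four groups of six. Dosed ip at 10 or 20 mg/kg every two days for 18 days, with vehicle group. Tumour volume and body weight recorded every two days; tumours weighed at end; means ± SD (n = 6).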

The subject of series [21] is HCT-116. Put plainly: Inhibition of colony formation in human HCT-116 cells measured after 14 days by crystal violet staining based microcopic analysis. Particulars: dose 0.5-2 µM, time 14.0 day. It is filed as functional, cell-based. The essentials:
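Clonogenic assay with 14-day exposure to a range of compound concentrations; colonies stained with crystal violet and imaged by microscopy; compared with untreated cells.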

Series [22] has as its system SW480. Put plainly: Induction of apoptosis in human SW480 cells assessed as viable cells at 10 uM measured after 48 hrs by Annexin V-FITC/PI staining based flow cytometry method (reference value: 93.2%). The series is classed as functional. Particulars: read-out: Activity.

Structures are written as SMILES. Active and inactive are the calls of the source. No cut-off for these calls is given here.

For the compound `CCC(=O)Nc1cccc(Oc2nc(Nc3ccc(N4CCN(C)CC4)cc3)ncc2Cl)c1`, the outcome with U2OS [1], in the series with SW480 [4], with SW480 [7], in the series with HCT-116 [8], with SW480 [9] and with U2OS [11] was Active. Also, the result in the series with SW480 [12], in the series with HCT-116 [16] and with SW480 [20] was Active. The Activity in the series with U2OS [2] is listed as 4.8%; in the series with U2OS [3] it was 0.6%; in the series with SW480 [5] it was 3.3%; with HCT-116 [13], 4.1%; in series [14] it was “Non-Toxic”; in [15] it was “Non-Toxic”. For the same compound, the Activity was 3.9% with HCT-116 [17], “Non-Toxic” in series [18] and 10.8% in the series on SW480 [19]. Moreover, the results for the viability at 10 µM with HCT-116 [6] and with SW480 [22] were 46% and 69.8%, respectively. Besides, the inhibition in [10] is 82.5%; in the series with HCT-116 [21], “Dose-Dependent Effect”.
